# An excerpt weighted towards active compounds, which were near 2.9% of everything screened.
# core dimer inh: blocks dimerization of HCV core protein; TR-FRET GST/Flag-core106 dimerization, 1536-well; inhibition, % at 5 µM; 0.33% of 300,000 active; AID 1899;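 active means inhibition above the mean of all tested compounds plus 3 SD, set per screening campaign, cut at about 45% in these data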
#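 Material: GST/Flag-tagged HCV core106 proteins. Incubation: 4 h, 22.5 °C incubation. Read-out basis: inhibition (%) from 671 over 617 nm ratio. Measured by: TR-FRET, excitation 340 nm, emission 617 and 671 nm.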
# APOBEC3G inh: inhibitors of human APOBEC3G DNA deaminase; inhibition, % at 20 µM; AID 493012; 0.28% of 330,000 active; recombinant A3G, ssDNA deamination FAM/TAMRA fluorescence; Q9HC16;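 active means inhibition of at least 40% at 20 µM, with no more than 30% in the related APOBEC3A deaminase screen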;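 further: plate controls were DMSO wells with A3G for no effect and wells lacking A3G enzyme for full effect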
# HCV NS3 hel inh: inhibitors of Hepatitis C virus NS3 helicase; NS3 helicase DNA unwinding, Cy5 molecular beacon fluorescence; inhibition, % at 10.9 µM; 0.56% of 290,000 active; AID 1800;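 active means inhibition above the mean of all tested compounds plus 3 SD, set per campaign, cut at about 35% in these data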;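 further: 0% = DMSO wells and 100% = thioflavine S control wells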
#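 System: Hepatitis C virus NS3 helicase domain fragment enzyme | Reagent: Annealed dual-labelled DNA beacon duplex, ATP-started | Compound dosing: 10.9 µM single point, 0.8% DMSO | Incubation: 1 h reaction at 25 °C, ATP-initiated | Technique: Cy5 fluorescence | Evaluation: Percent inhibition from t60/t0 fluorescence ratio | Benchmarks: Low DMSO, high thioflavine S at 110 µM | Replication: Singlicate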
# PRMT1 FP inh: blocks human protein arginine methyltransferase 1 | recombinant PRMT1, activity-based probe fluorescence polarization | Q99873 | 1.3% of 370,000 active | inhibition, % at 2.79 µM | AID 652257;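 active means inhibition above about 21% made by adding two undisclosed values, limit read from the data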
# ABHD5 PLIN5 PPI: inhibitors of human ABHD5-perilipin-5 interaction. 0.78% of 360,000 active. Q00G26+Q8WTS1. Split G. princeps luciferase complementation, luminescence, 4 h. inhibition, % at 4 µM;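 active means inhibition above the mean inhibition across every tested compound plus 3 SD, cut at about 22% in these data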;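 further: 0% = DMSO only wells and the 100% control is not disclosed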
# A3A deaminase: inhibitors of human APOBEC3A DNA deaminase | inhibition, % at 20 µM | P31941 | recombinant A3A, FAM/TAMRA ssDNA deamination fluorescence | 0.41% of 330,000 active | AID 493011;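 active means at least 40% inhibition at 20 µM here, with at most 30% in a related deaminase screen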;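 further: plate controls were A3A with DMSO for no effect and wells lacking A3A enzyme for full effect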
# * marks the source's active call; other numbers are inactive results; . = no result given.
SMILES,core dimer inh,APOBEC3G inh,HCV NS3 hel inh,PRMT1 FP inh,ABHD5 PLIN5 PPI,A3A deaminase
O=C(Nc1cccc2nsnc12)c1cc2c(cc1Cl)Sc1nccn1S2(=O)=O,.,.,.,14,-14,.
CCC(Oc1ccccc1)C(=O)NCCOC (stereo not drawn),-2,-6,-24,22*,-2,-3
Cc1nnc(SCC2=C(C(=O)O)N3C(=O)C(NC(=O)Cc4ccccc4)C3SC2)s1 (stereo not drawn),.,-6,.,25*,1,6
CC(=O)c1c(C)[nH]c(C(=O)OCc2nnc(-c3ccc([N+](=O)[O-])cc3)o2)c1C,.,0,.,24*,11,0
CCc1nc2ccc(C(=O)N(CC)CCN(C)C)cn2c1N(C)C(=O)c1cccc(OC)c1,.,.,.,-8,1,.
O=C1CC2(CCCCC2)CC(=O)N1CCc1ccccc1,.,.,.,6,-4,.
CCCCN1CCCCC1(C)C(=O)NCc1ccc2c(c1)OCO2 (stereo not drawn),.,.,.,-6,-3,.
c1cc2c3c(cccc3c1)NC1(CCCCCC1)N2,52*,-7,-8,2,0,-5
CCC1(c2ccccc2)NC(=O)N(CC(=O)Nc2ccc3c(c2)CCC3)C1=O (stereo not drawn),.,.,.,0,1,.
O=Cc1cn(-c2ccccc2)nc1-c1ccccc1,9,-13,-5,-2,3,-4
N=C1/C(=C\c2ccc(-c3cccc(C(=O)O)c3)o2)C(=O)N=C2SC=C(c3ccccc3)N12,25,0,18,22*,0,9
CCOC(=O)/C=c1\s/c(=C\c2ccc(C(F)(F)F)cc2)c(=O)n1CC(=O)NCc1ccco1,54*,-5,21,-2,5,-1
COc1ccc(NC(=O)COC(=O)c2ccccc2SCC(=O)N2CCCC2)cc1,0,-8,.,5,6,3
Cc1cc(O)ccc1N/C=C1\CCCC1=O,-13,5,19,30*,-4,6
CSc1ccc(CN2CCC(C)(Oc3ccccc3F)C2)cc1 (stereo not drawn),.,.,.,-1,-1,.
Clc1ccc(CSc2nnc(-c3cccnc3)n2Cc2ccco2)c(Cl)c1,48*,1,11,7,20,5
O=C(CCC(=O)c1ccc(F)cc1)OCc1nnc(-c2ccc([N+](=O)[O-])cc2)o1,.,-9,.,4,10,-2
CCC(C)(C)NC(=O)c1ccc(Sc2nncn2C)c([N+](=O)[O-])c1,1,-7,7,1,3,-5
Oc1cccc(Nc2c3ccccc3nc3ccccc23)c1,-6,0,26,7,7,0
O=[N+]([O-])c1ccccc1/C=C/C1Nc2cccc3cccc(c23)N1,.,.,.,21*,.,.
COc1cc(C2C(C#N)=C(N)OC3=C2C(=O)CCC3)c([N+](=O)[O-])cc1OC (stereo not drawn),5,.,28,21*,0,.
CC(=O)O[C@@H]1[C@@]2(C)O[C@H]2CC[C@]23O[C@H]2[C@H](OC3=O)C2=C(C)C(=O)O[C@@]21O,-11,2,3,1,23*,3
CS(=O)(=O)c1ccc(NC(=O)CCCc2nc3ccccc3c(=O)[nH]2)cc1,-1,-2,.,3,5,10
C(=N\Nc1nc(-c2ccccc2)cs1)/c1ccco1,-8,-8,34,24*,-11,-4
COc1ccc(C(=O)N/C(=C/c2ccco2)C(=O)NCc2ccco2)cc1,0,-13,3,25*,10,-1
